Source: ChEMBL document CHEMBL4265871, “Novel alkylated azoles as potent antifungals” (Eur J Med Chem, 2017)
Values after ≈ are worked out from the molar mass of the structure shown.

Key:
Candida albicans [1] = assay: Antifungal activity against Candida albicans ATCC 10231 incubated for 48 hrs by modified CLSI M27-A3 protocol based method; type: functional; details: ATCC 10231, 48 h, read-out: MIC100
In short: (§1)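 For C. albicans ATCC 10231, C. krusei ATCC 6258 and C. parapsilosis ATCC 22019, MIC-0 was read, meaning complete growth inhibition. For azole controls, MIC-2 (50% growth inhibition) was reported instead. Caspofungin and voriconazole were tested here; other controls came from earlier work.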

Candida albicans [2] = assay: Antifungal activity against Candida albicans ATCC 64124 incubated for 48 hrs by modified CLSI M27-A3 protocol based method; type: functional; details: ATCC 64124, 48 h
Candida albicans [3] = assay: Antifungal activity against ITC and FLC-susceptible Candida albicans ATCC MYA-2876 incubated for 48 hrs by modified CLSI M27-A3 protocol based method; type: functional; details: ATCC MYA-2876, 48 h
In short: (§2)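 Because these Candida strains show trailing growth, MIC-2 was read, meaning 50% growth inhibition. Caspofungin and voriconazole were tested here; other controls came from earlier work.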

Candida albicans [4] = assay: Antifungal activity against ITC and FLC-resistant Candida albicans ATCC MYA-90819 incubated for 48 hrs by modified CLSI M27-A3 protocol based method; type: functional; details: ATCC MYA-90819, 48 h
Candida albicans [5] = assay: Antifungal activity against ITC and FLC-susceptible Candida albicans ATCC MYA-2310 incubated for 48 hrs by modified CLSI M27-A3 protocol based method; type: functional; details: ATCC MYA-2310, 48 h
Candida albicans [6] = assay: Antifungal activity against ITC and FLC-resistant Candida albicans ATCC 1237 incubated for 48 hrs by modified CLSI M27-A3 protocol based method; type: functional; details: ATCC 1237, 48 h; in short: as §2
Nakaseomyces glabratus = assay: Antifungal activity against Candida glabrata ATCC 2001 incubated for 48 hrs by modified CLSI M27-A3 protocol based method; type: functional; details: ATCC 2001, 48 h
Candida parapsilosis = assay: Antifungal activity against Candida parapsilosis ATCC 22019 incubated for 48 hrs by modified CLSI M27-A3 protocol based method; type: functional; details: Lodderomyces parapsilosis, ATCC 22019, 48 h; read-out: MIC100; in short: as §1
Aspergillus nidulans = assay: Antifungal activity against Aspergillus nidulans ATCC 38163 incubated for 48 hrs by CLSI M38-A2 protocol based method; type: functional; details: ATCC 38163, 48 h, read-out: MIC100
Aspergillus terreus = assay: Antifungal activity against Aspergillus terreus ATCC MYA-3633 incubated for 48 hrs by CLSI M38-A2 protocol based method; type: functional; details: ATCC MYA-3633, 48 h, read-out: MIC100
[7] = Hemolytic activity in mouse erythrocytes assessed as hemolysis level at 3.9 ug/ml incubated for 1 hr at 37 degC; type: ADME, cell-based, Erythrocyte; details: read-out: Activity
In short: (§3)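 Mouse erythrocytes incubated 1 h at 37 °C with test agents over 1.95 to 125 µg/mL. Percent lysis is read for each concentration.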

[8] = Hemolytic activity in mouse erythrocytes assessed as hemolysis level at 7.8 ug/ml incubated for 1 hr at 37 degC; type: ADME, cell-based, Erythrocyte; details: read-out: Activity; in short: as §3
[9] = Hemolytic activity in mouse erythrocytes assessed as hemolysis level at 31.3 ug/ml incubated for 1 hr at 37 degC; type: ADME, cell-based, Erythrocyte; details: read-out: Activity; in short: as §3
[10] = Hemolytic activity in mouse erythrocytes assessed as hemolysis level at 125 ug/ml incubated for 1 hr at 37 degC; type: ADME, cell-based, Erythrocyte; details: read-out: Activity; in short: as §3
[11] = Selectivity index, ratio of EC50 for toxicity in human A549 cells to MIC100 for antifungal activity against Candida albicans ATCC 10231; type: cell-based; details: read-out: Selectivity Index
In short: (§4)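 Selectivity index is the EC50 against the mammalian line (A549 or BEAS-2B) divided by the MIC against the given fungal strain.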

[12] = Selectivity index, ratio of EC50 for toxicity in human BEAS2B cells to MIC50 for antifungal activity against Candida albicans ATCC 64124; type: cell-based; details: BEAS-2B cells, read-out: Selectivity Index; in short: as §4
[13] = Selectivity index, ratio of EC50 for toxicity in human BEAS2B cells to MIC100 for antifungal activity against Candida albicans ATCC 10231; type: cell-based; details: BEAS-2B cells, read-out: Selectivity Index; in short: as §4
[14] = Selectivity index, ratio of EC50 for toxicity in human A549 cells to MIC50 for antifungal activity against Candida albicans ATCC 64124; type: cell-based; details: read-out: Selectivity Index; in short: as §4
[15] = Selectivity index, ratio of EC50 for toxicity in human A549 cells to MIC50 for antifungal activity against ITC and FLC-susceptible Candida albicans ATCC MYA-2876; type: cell-based; details: read-out: Selectivity Index; in short: as §4
[16] = Selectivity index, ratio of EC50 for toxicity in human A549 cells to MIC50 for antifungal activity against ITC and FLC-resistant Candida albicans ATCC MYA-90819; type: cell-based; details: read-out: Selectivity Index; in short: as §4
[17] = Selectivity index, ratio of EC50 for toxicity in human BEAS2B cells to MIC50 for antifungal activity against ITC and FLC-resistant Candida albicans ATCC MYA-90819; type: cell-based; details: BEAS-2B cells, read-out: Selectivity Index
In short: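 Ratio of the compound's EC50 against BEAS-2B cells to its MIC against the named C. albicans strain. […] For C. albicans strains other than ATCC 10231, trailing growth meant MIC-2 was taken, meaning 50% growth inhibition.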

[18] = Selectivity index, ratio of EC50 for toxicity in human A549 cells to MIC50 for antifungal activity against ITC and FLC-susceptible Candida albicans ATCC MYA-2310; type: cell-based; details: read-out: Selectivity Index; in short: as §4
[19] = Selectivity index, ratio of EC50 for toxicity in human A549 cells to MIC50 for antifungal activity against ITC and FLC-resistant Candida albicans ATCC 1237; type: cell-based; details: read-out: Selectivity Index; in short: as §4
[20] = Selectivity index, ratio of EC50 for toxicity in human BEAS2B cells to MIC50 for antifungal activity against ITC and FLC-resistant Candida albicans ATCC 1237; type: cell-based; details: BEAS-2B cells, read-out: Selectivity Index; in short: as §4
[21] = Selectivity index, ratio of EC50 for toxicity in human A549 cells to MIC50 for antifungal activity against ITC and FLC-resistant Candida albicans ATCC MYA-1003; type: cell-based; details: read-out: Selectivity Index; in short: as §4
[22] = Selectivity index, ratio of EC50 for toxicity in human BEAS2B cells to MIC50 for antifungal activity against ITC and FLC-resistant Candida albicans ATCC MYA-1003; type: cell-based; details: BEAS-2B cells, read-out: Selectivity Index; in short: as §4
[23] = Selectivity index, ratio of EC50 for toxicity in human BEAS2B cells to MIC50 for antifungal activity against Candida glabrata ATCC 2001; type: cell-based; details: BEAS-2B cells, read-out: Selectivity Index; in short: as §4
[24] = Selectivity index, ratio of […] for toxicity in human A549 cells to MIC50 for antifungal activity against Aspergillus flavus ATCC MYA-3631; type: cell-based; details: read-out: Selectivity Index
[25] = Selectivity index, ratio of […] for toxicity in human BEAS2B cells to MIC50 for antifungal activity against Aspergillus flavus ATCC MYA-3631; type: cell-based; details: BEAS-2B cells, read-out: Selectivity Index
[26] = Selectivity index, ratio of […] for toxicity in human A549 cells to MIC50 for antifungal activity against Aspergillus nidulans ATCC 38163; type: cell-based; details: read-out: Selectivity Index
[27] = Selectivity index, ratio of […] for toxicity in human BEAS2B cells to MIC50 for antifungal activity against Aspergillus terreus ATCC MYA-3633; type: cell-based; details: BEAS-2B cells, read-out: Selectivity Index
[28] = Selectivity index, ratio of EC50 for toxicity in human A549 cells to MIC50 for antifungal activity against Candida krusei ATCC 6258

Structure (SMILES) | MIC (Candida albicans [1]) | MIC50 (Candida albicans [2]) | MIC50 (Candida albicans [3]) | MIC50 (Candida albicans [4]) | MIC50 (Candida albicans [5]) | MIC50 (Candida albicans [6]) | MIC50 (Nakaseomyces glabratus) | MIC (Candida parapsilosis) | MIC (Aspergillus nidulans) | MIC (Aspergillus terreus) | hemolysis at 1 h, 3.9 ug/ml [7] | hemolysis at 1 h, 7.8 ug/ml [8] | hemolysis at 1 h, 31.3 ug/ml [9] | hemolysis at 1 h, 125 ug/ml [10] | selectivity ratio [11] | selectivity ratio [12] | selectivity ratio [13] | selectivity ratio [14] | selectivity ratio [15] | selectivity ratio [16] | other results
CCCCCC(O)(Cn1cncn1)c1ccccc1F (centres undefined) | 14.1 µM (≈ 3.91 µg/mL) | > 113 µM | 3.5 µM (≈ 0.971 µg/mL) | 1.7 µM (≈ 0.471 µg/mL) | 3.5 µM (≈ 0.971 µg/mL) | 3.5 µM (≈ 0.971 µg/mL) | 3.5 µM (≈ 0.971 µg/mL) | 0.43 µM (≈ 0.119 µg/mL) | 1.7 µM (≈ 0.471 µg/mL) | 14.1 µM (≈ 3.91 µg/mL) | 0% | 0% | 0% | 20.7% | 9 | 1 | 8 | 1 | 38 | 77 | selectivity ratio [17]: 65; selectivity ratio [18]: 38; selectivity ratio [19]: 38; selectivity ratio [20]: 32; selectivity ratio [21]: 9; selectivity ratio [22]: 8; selectivity ratio [23]: 32; selectivity ratio [24]: 5; selectivity ratio [25]: 4; selectivity ratio [26]: 77; selectivity ratio [27]: 8; selectivity ratio [28]: 617
CCCCC(O)(Cn1cncn1)c1ccc(Cl)cc1Cl (centres undefined) [HEXACONAZOLE] | 0.76 µM (≈ 0.239 µg/mL) | 12.4 µM (≈ 3.9 µg/mL) | 6.2 µM (≈ 1.95 µg/mL) | 6.2 µM (≈ 1.95 µg/mL) | 6.2 µM (≈ 1.95 µg/mL) | 24.8 µM (≈ 7.79 µg/mL) | 12.4 µM (≈ 3.9 µg/mL) | < 0.1 µM | 0.76 µM (≈ 0.239 µg/mL) | 3.1 µM (≈ 0.974 µg/mL) | 0% | 0% | 0% | 100% | 130 | 8 | 130 | 8 | 16 | 16 | selectivity ratio [17]: 16; selectivity ratio [18]: 16; selectivity ratio [19]: 4; selectivity ratio [20]: 4; selectivity ratio [21]: 32; selectivity ratio [22]: 32; selectivity ratio [23]: 8; selectivity ratio [24]: 8; selectivity ratio [25]: 8; selectivity ratio [26]: 130; selectivity ratio [27]: 32; selectivity ratio [28]: 522
